Bioassay records (PubChem)
bIAP act = intestinal alkaline phosphatase (bovine) activation; purified bovine IAP, CDP-star luminescence, 30 min; hits give high values; fold of DMSO-control signal, blank-subtracted; activation factor at 20 µM; 0.17% of 200,000 active; AID 1016;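 active means activation factor of 2 or more at 20 µM, a signal rise over negative controls twice the positive control's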
mIAP inh = blocks mouse intestinal alkaline phosphatase | purified mouse IAP, CDP-Star luminescence, 30 min | inhibition, % at 10 µM | 0.2% of 330,000 active | AID 2806;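 active means inhibition of at least 40% at 10 µM in the primary screen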;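 further: plate controls were DMSO with enzyme for no effect and no enzyme wells for full effect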
hIAP inh = blocks human intestinal alkaline phosphatase; P09923; purified IAP, CDP-Star luminescence, 30 min; inhibition, % at 10 µM; 0.12% of 330,000 active; AID 2544;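 active means inhibition reaching a set limit with compound at 10 µM in the primary screen, cut at about 35% in these data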;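 further: plate controls were DMSO wells with enzyme for no effect and no-enzyme buffer wells for full effect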
Target sequence (P09923 whole entry, looked up): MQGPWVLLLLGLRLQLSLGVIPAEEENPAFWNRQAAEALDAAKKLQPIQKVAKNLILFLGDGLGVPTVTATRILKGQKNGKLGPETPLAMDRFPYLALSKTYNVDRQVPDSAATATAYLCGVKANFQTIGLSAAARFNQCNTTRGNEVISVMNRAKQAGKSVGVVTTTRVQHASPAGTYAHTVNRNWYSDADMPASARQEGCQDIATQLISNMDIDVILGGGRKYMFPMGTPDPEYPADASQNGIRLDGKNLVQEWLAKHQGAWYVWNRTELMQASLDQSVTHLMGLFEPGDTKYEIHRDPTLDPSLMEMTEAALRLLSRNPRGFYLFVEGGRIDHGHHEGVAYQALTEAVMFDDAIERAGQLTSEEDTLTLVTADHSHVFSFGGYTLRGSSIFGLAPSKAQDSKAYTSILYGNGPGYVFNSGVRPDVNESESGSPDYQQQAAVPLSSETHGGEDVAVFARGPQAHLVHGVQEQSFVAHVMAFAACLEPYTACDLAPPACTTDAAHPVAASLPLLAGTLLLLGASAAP
mIAP activ = mouse IAP activation; muIAP, CDP-Star luminescence, 30 min; hits give high values; 1 = vehicle-only enzyme signal, 0 = enzyme-free wells; activation factor at 10 µM; 0.24% of 330,000 active;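 active means activation factor of at least 2 at 20 µM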
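Assay system: mouse IAP enzyme / Compound: DMSO-dissolved test compounds / Timing: 30 min, room temperature / Measured by: luminescence from enzymatic CDP-Star hydrolysis / Control set: DMSO-only wells, enzyme-free buffer wells as negative control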
bIAP inh = blocks bovine intestinal alkaline phosphatase activity; purified bovine IAP, CDP-star luminescence, 30 min; inhibition, % at 20 µM; 190,000 tested, under 10 active;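 active means over 50% inhibition of intestinal alkaline phosphatase at 20 µM in the single-dose screen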
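Incubation: 30 min reaction at room temperature / Material: purified bovine intestinal alkaline phosphatase (IAP) enzyme / Input: enzyme at 1/65,000,000 dilution / Dosing: 20 µM single dose / Signal: CDP-star luminescence signal / Reagent: CDP-star chemiluminescent phosphatase substrate, 30 µM final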
hIAP activ = human IAP activation; P09923; purified human IAP, CDP-Star luminescence, 30 min; hits give high values; 1 = vehicle-only enzyme, 0 = enzyme-free background; activation factor at 10 µM; 0.16% of 330,000 active; AID 2524;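 active means activation factor of the enzyme at least 2-fold when tested at 20 µM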
* marks the source's active call; other numbers are inactive results. Most compounds without a hit are left out; they make up all but 0.79% or so of the library.

For CC1CCCN(C(=O)C2(NC(=O)Nc3cccc(F)c3)CCCCC2)C1 (configuration not stated) the results were bIAP act 1.6, mIAP inh -213, hIAP inh -62, mIAP activ 3.1*, bIAP inh -61 and hIAP activ 1.6.
CC(C)NC(=O)Nc1ccc2c(c1)C(=O)N([C@H](C)CO)C[C@H](C)[C@@H](CN(C)S(=O)(=O)c1cccs1)O2 was read as mIAP inh -42, hIAP inh 2, mIAP activ 1.4 and hIAP activ 0.98.
CCC1(c2ccc(F)cc2)NC(=O)N(CC(=O)Nc2ccc(C)c(S(=O)(=O)N3CCOCC3)c2)C1=O (configuration not stated) was read as bIAP act 1.1, mIAP inh -21, hIAP inh -2, mIAP activ 1.2, bIAP inh -5 and hIAP activ 1.
`O=S(=O)(c1ccc2c(c1)OCCO2)N1CCC(n2nnc3cc(F)ccc32)CC1` gave bIAP act 2.1*, mIAP inh -5, hIAP inh 9, mIAP activ 1.1, bIAP inh -113 and hIAP activ 0.91.
O=C(CCCN1C(=O)/C(=C\c2ccco2)SC1=S)Nc1ccc2ccccc2c1 was read as bIAP act 0.9, mIAP inh 41*, hIAP inh 1, mIAP activ 0.59, bIAP inh 9 and hIAP activ 0.99.
Screening CC(C)(C)c1ccc(C(=O)N2CCC(C(=O)NC3CCCCCC3)CC2)cc1 returned mIAP inh -5, hIAP inh -1, mIAP activ 1.1 and hIAP activ 1.
`CCOc1ccc(-c2n[nH]c(=S)o2)cc1` gave bIAP act 1.2, mIAP inh 44*, hIAP inh -22, mIAP activ 0.56, bIAP inh -23 and hIAP activ 1.2.
`CCN(CC)S(=O)(=O)c1cc(NC(=O)CCn2[nH]c(=O)ccc2=O)ccc1C` gave mIAP inh -11, hIAP inh -23, mIAP activ 1.1 and hIAP activ 1.2.
For Cc1c(Cl)cccc1NC(=S)NCc1ccccc1Cl the results were bIAP act 1.1, mIAP inh -169, hIAP inh -1, mIAP activ 2.7*, bIAP inh -6 and hIAP activ 1.
For COc1ccc(OCc2cc(C(=O)O)c(C)o2)cc1 the results were mIAP inh 1, hIAP inh -18, mIAP activ 0.99 and hIAP activ 1.2.
Screening COc1cccc(/C=N/n2c(-c3n[nH]c4c3CCC4)n[nH]c2=S)c1O returned bIAP act 0.9, mIAP inh 22, hIAP inh 2, mIAP activ 0.78, bIAP inh 7 and hIAP activ 0.98.
CCC1(C)COC(C)(CC(=O)NNC(=O)Nc2ccccc2)OC1 (configuration not stated) was read as bIAP act 1, mIAP inh 1, hIAP inh -8, mIAP activ 0.99, bIAP inh 1 and hIAP activ 1.1.
COC(=O)C1=C(C)NC(=O)NC1c1ccc(N2CCC(c3ccccc3)=N2)cc1 (configuration not stated) was read as bIAP act 1, mIAP inh -119, hIAP inh -21, mIAP activ 2.2*, bIAP inh -2 and hIAP activ 1.2.
CCC(C)NC(=O)C1CCC(CNS(=O)(=O)c2ccccc2)CC1 (configuration not stated) was read as mIAP inh -5, hIAP inh 1, mIAP activ 1 and hIAP activ 0.99.
For O=c1c2c3c(sc2nc(N2CCNCC2)n1CCc1ccccc1)CCCCC3 the results were mIAP inh 5, hIAP inh -1, mIAP activ 0.95 and hIAP activ 1.
O=C(CCC1CCCCC1)Nc1ncn[nH]1 was read as bIAP act 2.3*, mIAP inh -21, hIAP inh -2, mIAP activ 1.2, bIAP inh -128 and hIAP activ 1.
Screening Cc1ccc(C)c(NC(=O)CN(C)C(=O)Cn2c(=O)oc3ccccc32)c1 returned mIAP inh 4, hIAP inh 6, mIAP activ 0.96 and hIAP activ 0.94.
CCC(C)(C)NC(=O)C(c1ccccc1F)N(C(=O)c1ccn[nH]1)c1ccccc1 (configuration not stated) was read as bIAP act 0.9, mIAP inh -29, hIAP inh -20, mIAP activ 1.3, bIAP inh 13 and hIAP activ 1.2.
`CC(C)Oc1cc(N)c(Cl)cc1Cl` gave bIAP act 1, mIAP inh 4, hIAP inh -14, mIAP activ 0.96, bIAP inh -1 and hIAP activ 1.1.
Screening Cc1ccc(NC(=O)Nc2cc(S(=O)(=O)N(C)C)ccc2C)cc1 returned bIAP act 0.8, mIAP inh -177, hIAP inh -10, mIAP activ 2.8*, bIAP inh 19 and hIAP activ 1.1.
For NC1=NC2(CCCCC2)N=C(Nc2ccc(Br)cc2)N1 the results were bIAP act 0.9, mIAP inh -327, hIAP inh 5, mIAP activ 4.3*, bIAP inh 8 and hIAP activ 0.95.
For COc1cccc(/C=N/NC(=O)c2cnccn2)c1 the results were bIAP act 2.2*, mIAP inh 5, hIAP inh 15, mIAP activ 0.95, bIAP inh -121 and hIAP activ 0.85.
For O=C(N/N=C/c1ccc(-c2ccccc2[N+](=O)[O-])o1)c1cncc(Br)c1 the results were bIAP act 3.7*, mIAP inh 20, hIAP inh -4, mIAP activ 0.8, bIAP inh -268 and hIAP activ 1.
For S=c1[nH]nc(-c2ccccc2)n1/N=C/C=C/c1ccco1 the results were bIAP act 0.9, mIAP inh 53*, hIAP inh -7, mIAP activ 0.47, bIAP inh 6 and hIAP activ 1.1.
Cc1ccc(SCCNC(=S)Nc2ccc(C)c(C)c2)cc1 was read as bIAP act 0.9, mIAP inh -179, hIAP inh -11, mIAP activ 2.8*, bIAP inh 8 and hIAP activ 1.1.
For O=C(NCc1ccccc1)NCC12CC3CC(CC(C3)C1)C2 the results were bIAP act 1, mIAP inh -111, hIAP inh -21, mIAP activ 2.1*, bIAP inh -1 and hIAP activ 1.2.
Cc1cc(NC(=O)C2CC(=O)N(c3cccc(Cl)c3)C2)no1 (configuration not stated) was read as mIAP inh -2, hIAP inh 13, mIAP activ 1 and hIAP activ 0.87.
CCCCC(=O)NC(=S)NNC(=O)CCc1ccccc1 was read as mIAP inh 13, hIAP inh -59, mIAP activ 0.87 and hIAP activ 1.6.
For O=C(Nc1cc(Cl)cc(Cl)c1)N1CCCC1 the results were mIAP inh -112, hIAP inh 3, mIAP activ 2.1* and hIAP activ 0.97.
`O=C(CCl)N1CCN(S(=O)(=O)Cc2ccccc2)CC1` gave mIAP inh -4, hIAP inh -25, mIAP activ 1 and hIAP activ 1.3.
